Laboratory results published in ChEMBL document CHEMBL2434871, “Discovery of a potent dual EGFR/HER-2 inhibitor L-2 (selatinib) for the treatment of cancer” (Eur J Med Chem, 2013).
pIC50: −log10 of the molar value.

Assays:
[1] = target: Epidermal growth factor receptor (Homo sapiens, UniProt P00533); experiment: Inhibition of EGFR (unknown origin) using poly-(Glu4-Tyr) as substrate after 1 hr by ELISA-based spectrophotometry
[2] = target: Receptor tyrosine-protein kinase erbB-2 (Homo sapiens, UniProt P04626); experiment: Inhibition of HER-2 (unknown origin) using poly-(Glu4-Tyr) as substrate after 1 hr by ELISA-based spectrophotometry
How it was run: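 ELISA on plates pre-coated with poly(Glu,Tyr 4:1) substrate. Serially diluted compounds plus ATP were added in 50 mM HEPES pH 7.4 containing 20 mM MgCl₂, 0.2 mM MnCl₂, 0.1 mM Na₃VO₄ and 1 mM DTT. Phosphotyrosine was detected with anti-phosphotyrosine antibody PY99 (1:500), then HRP anti-mouse IgG, then o-phenylenediamine/H₂O₂ at pH 5.5.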

Mus musculus [3] = experiment: Toxicity in BALB/c athymic mouse xenografted with human NCI-N87 cells assessed as weight loss at 200 mg/kg, po qd after 4 days; format: organism-based; design: dose 200 mg/kg, route oral; conditions: in vivo, 96 h
Mus musculus [4] = experiment: Toxicity in BALB/c athymic mouse xenografted with human SKOV3 cells assessed as hematuria at 200 mg/kg, po qd after 4 days; format: organism-based, SK-OV-3; design: dose 200 mg/kg, route oral; conditions: in vivo, 96 h
Mus musculus [5] = experiment: Toxicity in BALB/c athymic mouse xenografted with human NCI-N87 cells assessed as death at 200 mg/kg, po qd after 4 days; format: organism-based; design: dose 200 mg/kg, route oral; conditions: in vivo, 96 h
How it was run: (§1)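 Female BALB/c athymic mice, 4-6 weeks old and pathogen-free, were housed under sterile conditions. NCI-N87 or SK-OV-3 cells (2 × 10⁶) were implanted s.c. in the right flank. At tumor volumes of 100-300 mm³, mice were randomized to vehicle control (n = 10) or treatment (n = 6). Treatment was the tosylate salt at 200 mg/kg by oral gavage once daily. Mice were monitored for clinical signs, body weight and death.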

Mus musculus [6] = experiment: Toxicity in BALB/c athymic mouse xenografted with human NCI-N87 cells assessed as diarrhea at 200 mg/kg, po qd; format: organism-based; design: dose 200 mg/kg, route oral; conditions: in vivo
Mus musculus [7] = experiment: Toxicity in BALB/c athymic mouse xenografted with human NCI-N87 cells assessed as hematuria at 200 mg/kg, po qd after 4 days; format: organism-based; design: dose 200 mg/kg, route oral; conditions: in vivo, 96 h
Mus musculus [8] = experiment: Toxicity in BALB/c athymic mouse xenografted with human SKOV3 cells assessed as scruffy skin at 200 mg/kg, po qd; format: organism-based, SK-OV-3; design: dose 200 mg/kg, route oral; conditions: in vivo
Mus musculus [9] = experiment: Toxicity in BALB/c athymic mouse xenografted with human NCI-N87 cells assessed as lethargic condition at 200 mg/kg, po qd; format: organism-based; design: dose 200 mg/kg, route oral; conditions: in vivo
Mus musculus [10] = experiment: Toxicity in BALB/c athymic mouse xenografted with human SKOV3 cells assessed as weight loss at 200 mg/kg, po qd after 4 days; format: organism-based, SK-OV-3; design: dose 200 mg/kg, route oral; conditions: in vivo, 96 h
Mus musculus [11] = experiment: Toxicity in BALB/c athymic mouse xenografted with human NCI-N87 cells assessed as scruffy skin at 200 mg/kg, po qd; format: organism-based; design: dose 200 mg/kg, route oral; conditions: in vivo
Mus musculus [12] = experiment: Toxicity in BALB/c athymic mouse xenografted with human SKOV3 cells assessed as diarrhea at 200 mg/kg, po qd; format: organism-based, SK-OV-3; design: dose 200 mg/kg, route oral; conditions: in vivo
NCI-N87 [13] = experiment: Cytotoxicity against human NCI-N87 cells after 72 hrs by SRB assay; format: functional, cell-based; conditions: NCI-N87, 72 h
Mus musculus [14] = experiment: Toxicity in BALB/c athymic mouse xenografted with human SKOV3 cells assessed as lethargic condition at 200 mg/kg, po qd; format: organism-based, SK-OV-3; design: dose 200 mg/kg, route oral; conditions: in vivo
Mus musculus [15] = experiment: Toxicity in BALB/c athymic mouse xenografted with human SKOV3 cells assessed as death at 200 mg/kg, po qd after 4 days; format: organism-based, SK-OV-3; design: dose 200 mg/kg, route oral; conditions: in vivo, 96 h; how it was run: as §1
BT-474 = experiment: Cytotoxicity against human BT474 cells after 72 hrs by SRB assay; format: functional, cell-based; conditions: BT-474, 72 h
[16] = AUC (0 to infinity) in Wistar rat at 100 mg/kg, po; format: ADME, organism-based; design: time infinity, dose 100 mg/kg, route oral; conditions: plasma
How it was run: (§2)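 Male Wistar rats (220 ± 10 g), n = 4 per group, given the tosylate salt orally by gavage at 100 mg/kg, suspended in 0.5% sodium carboxymethylcellulose. Blood was sampled at 0.25 to 24 h. Parent compound and the lapatinib metabolite were extracted by C18 solid-phase extraction and analysed by LC/MSn.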

[17] = Mean residence time in Wistar rat at 100 mg/kg, po; format: ADME, organism-based; design: dose 100 mg/kg, route oral; conditions: in vivo; how it was run: as §2
Rattus norvegicus [18] = experiment: Tmax in Wistar rat at 100 mg/kg, po assessed as lapatinib; format: ADME, organism-based; design: dose 100 mg/kg, route oral; conditions: in vivo; how it was run: as §2
[19] = Tmax in Wistar rat at 100 mg/kg, po; format: ADME, organism-based; design: dose 100 mg/kg, route oral; conditions: in vivo; how it was run: as §2
Rattus norvegicus [20] = experiment: AUC (0 to t) in Wistar rat at 100 mg/kg, po assessed as lapatinib; format: ADME, organism-based, Plasma; design: dose 100 mg/kg, route oral; conditions: in vivo; how it was run: as §2
Rattus norvegicus [21] = experiment: Elimination half life in Wistar rat at 100 mg/kg, po assessed as lapatinib; format: ADME, organism-based; design: dose 100 mg/kg, route oral; conditions: in vivo; how it was run: as §2
Rattus norvegicus [22] = experiment: Mean residence time in Wistar rat at 100 mg/kg, po assessed as lapatinib; format: ADME, organism-based; design: dose 100 mg/kg, route oral; conditions: in vivo; how it was run: as §2
[23] = Cmax in Wistar rat at 100 mg/kg, po; format: ADME, organism-based; design: dose 100 mg/kg, route oral; conditions: in vivo; how it was run: as §2
[24] = Elimination half life in Wistar rat at 100 mg/kg, po; format: ADME, organism-based; design: dose 100 mg/kg, route oral; conditions: in vivo, read-out: beta t1/2 (converted); how it was run: as §2
[25] = AUC (0 to t) in Wistar rat at 100 mg/kg, po; format: ADME, organism-based; design: dose 100 mg/kg, route oral; conditions: plasma; how it was run: as §2
Rattus norvegicus [26] = experiment: AUC (0 to infinity) in Wistar rat at 100 mg/kg, po assessed as lapatinib; format: ADME, organism-based, Plasma; design: time infinity, dose 100 mg/kg, route oral; conditions: in vivo; how it was run: as §2
Rattus norvegicus [27] = experiment: Cmax in Wistar rat at 100 mg/kg, po assessed as lapatinib; format: ADME, organism-based; design: dose 100 mg/kg, route oral; conditions: in vivo; how it was run: as §2
NCI-N87 [28] = experiment: Antitumor activity against human NCI-N87 cells xenografted in BALB/c athymic mouse assessed as tumor regression at 200 mg/kg, po qd after 28 days relative to vehicle-treated control; format: functional; conditions: NCI-N87, 672 h, read-out: TGI
How it was run: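 Female BALB/c athymic mice, 4–6 weeks old, received 2 × 10⁶ NCI-N87 or SK-OV-3 cells s.c. in the right flank. At a tumor volume of 100–300 mm³ they were randomized (control n = 10, treated n = 6). Tosylate salt was given at 200 mg/kg qd by oral gavage, and controls received vehicle. Tumor volume was taken as length × width²/2 by caliper. Inhibition = (1 − T/C) × 100% on mean relative tumor volume (RTV). Two-tailed t test.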

[29] = Aqueous solubility of the compound at 25 degC by shake-flask method; format: physicochemical; conditions: unbuffered water
SK-OV-3 = experiment: Antitumor activity against human SKOV3 cells xenografted in BALB/c athymic mouse assessed as tumor regression at 200 mg/kg, po qd after 21 days relative to vehicle-treated control; conditions: SK-OV-3, po, 504 h, read-out: TGI
Mus musculus [30] = experiment: Toxicity in BALB/c athymic mouse xenografted with human SKOV3 cells assessed as bloody stool at 200 mg/kg, po qd after 4 days; format: organism-based, SK-OV-3; design: dose 200 mg/kg, route oral; conditions: in vivo, 96 h
Mus musculus [31] = experiment: Toxicity in BALB/c athymic mouse xenografted with human NCI-N87 cells assessed as bloody stool at 200 mg/kg, po qd after 4 days; format: organism-based; design: dose 200 mg/kg, route oral; conditions: in vivo, 96 h

Chain of Epidermal growth factor receptor (P00533 whole entry): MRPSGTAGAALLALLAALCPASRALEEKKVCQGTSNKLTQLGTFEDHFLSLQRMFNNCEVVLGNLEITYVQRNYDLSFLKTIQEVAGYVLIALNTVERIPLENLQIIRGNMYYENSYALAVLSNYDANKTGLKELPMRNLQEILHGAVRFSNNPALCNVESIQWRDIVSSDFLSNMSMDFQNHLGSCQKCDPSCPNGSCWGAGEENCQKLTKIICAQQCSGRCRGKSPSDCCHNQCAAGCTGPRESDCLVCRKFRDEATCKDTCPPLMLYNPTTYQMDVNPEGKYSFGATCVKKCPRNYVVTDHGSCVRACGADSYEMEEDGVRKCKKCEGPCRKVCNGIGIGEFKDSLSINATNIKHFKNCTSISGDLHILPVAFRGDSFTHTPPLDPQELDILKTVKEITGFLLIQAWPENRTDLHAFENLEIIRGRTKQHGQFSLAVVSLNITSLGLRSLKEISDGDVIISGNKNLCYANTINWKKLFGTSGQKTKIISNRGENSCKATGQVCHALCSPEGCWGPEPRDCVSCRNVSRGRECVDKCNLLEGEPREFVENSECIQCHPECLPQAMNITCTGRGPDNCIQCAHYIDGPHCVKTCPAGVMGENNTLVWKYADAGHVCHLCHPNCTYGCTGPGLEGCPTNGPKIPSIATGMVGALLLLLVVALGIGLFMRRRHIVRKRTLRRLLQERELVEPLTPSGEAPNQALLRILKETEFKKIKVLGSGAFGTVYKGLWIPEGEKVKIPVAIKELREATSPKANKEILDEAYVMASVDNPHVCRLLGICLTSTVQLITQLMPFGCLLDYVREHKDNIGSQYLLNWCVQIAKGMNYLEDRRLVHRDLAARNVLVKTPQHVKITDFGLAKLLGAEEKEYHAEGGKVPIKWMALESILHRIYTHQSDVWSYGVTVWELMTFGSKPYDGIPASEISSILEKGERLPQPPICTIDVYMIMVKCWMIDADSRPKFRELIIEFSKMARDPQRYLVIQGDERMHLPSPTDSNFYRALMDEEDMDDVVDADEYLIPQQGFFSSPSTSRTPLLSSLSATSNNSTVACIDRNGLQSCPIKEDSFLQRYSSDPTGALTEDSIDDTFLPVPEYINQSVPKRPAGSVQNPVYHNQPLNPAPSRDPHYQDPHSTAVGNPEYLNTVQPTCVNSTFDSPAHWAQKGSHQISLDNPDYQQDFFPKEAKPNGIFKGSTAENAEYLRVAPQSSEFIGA
Chain of Receptor tyrosine-protein kinase erbB-2 (P04626 whole entry): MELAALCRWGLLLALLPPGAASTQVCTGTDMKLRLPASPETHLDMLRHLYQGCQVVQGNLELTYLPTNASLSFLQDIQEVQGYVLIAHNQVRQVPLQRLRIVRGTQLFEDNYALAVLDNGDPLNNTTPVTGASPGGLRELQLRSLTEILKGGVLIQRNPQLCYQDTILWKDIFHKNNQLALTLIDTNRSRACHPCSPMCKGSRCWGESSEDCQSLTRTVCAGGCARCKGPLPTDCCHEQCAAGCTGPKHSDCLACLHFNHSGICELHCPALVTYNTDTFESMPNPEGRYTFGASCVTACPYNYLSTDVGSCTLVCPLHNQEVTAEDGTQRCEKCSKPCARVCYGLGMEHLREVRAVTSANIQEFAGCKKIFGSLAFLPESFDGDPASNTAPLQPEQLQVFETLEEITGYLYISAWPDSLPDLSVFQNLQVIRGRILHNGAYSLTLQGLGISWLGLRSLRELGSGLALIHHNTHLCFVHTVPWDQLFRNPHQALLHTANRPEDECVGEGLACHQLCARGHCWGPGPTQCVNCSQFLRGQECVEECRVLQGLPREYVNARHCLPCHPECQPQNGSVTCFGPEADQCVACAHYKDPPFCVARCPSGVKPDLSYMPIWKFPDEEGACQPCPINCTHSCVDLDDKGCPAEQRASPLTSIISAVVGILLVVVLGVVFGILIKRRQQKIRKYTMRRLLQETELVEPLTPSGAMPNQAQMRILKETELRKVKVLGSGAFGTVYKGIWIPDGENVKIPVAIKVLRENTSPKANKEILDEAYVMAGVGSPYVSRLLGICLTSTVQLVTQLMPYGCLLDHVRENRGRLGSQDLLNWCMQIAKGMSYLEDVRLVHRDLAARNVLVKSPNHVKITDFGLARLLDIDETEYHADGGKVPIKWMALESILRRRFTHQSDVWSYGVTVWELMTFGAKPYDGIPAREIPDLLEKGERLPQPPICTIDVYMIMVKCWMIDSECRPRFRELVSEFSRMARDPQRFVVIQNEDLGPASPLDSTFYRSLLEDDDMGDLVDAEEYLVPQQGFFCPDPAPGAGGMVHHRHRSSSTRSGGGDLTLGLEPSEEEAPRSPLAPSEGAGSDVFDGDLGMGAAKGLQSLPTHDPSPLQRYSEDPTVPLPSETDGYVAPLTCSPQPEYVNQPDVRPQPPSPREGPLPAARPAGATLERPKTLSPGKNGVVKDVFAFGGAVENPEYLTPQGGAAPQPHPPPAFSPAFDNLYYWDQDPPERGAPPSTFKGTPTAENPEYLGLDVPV

With `CN1CCN(Cc2ccc(-c3ccc4ncnc(Nc5ccc(OCc6cccc(F)c6)c(Cl)c5)c4c3)o2)CC1` the pIC50 [1] was 7.90 and the pIC50 [2] was 7.63.
For `Cc1ccc(S(=O)(=O)O)cc1.Fc1cccc(COc2ccc(Nc3ncnc4ccc(-c5ccc(CN6CCNCC6)o5)cc34)cc2Cl)c1`, the Activity (Mus musculus [3]) was “Toxic”, the Activity (Mus musculus [4]) was “Toxic” and the Activity (Mus musculus [5]) was “Toxic”. The Activity (Mus musculus [6]) was “Toxic”, the Activity (Mus musculus [7]) was “Toxic” and the Activity (Mus musculus [8]) was “Toxic”. The Activity (Mus musculus [9]) was “Toxic”, the Activity (Mus musculus [10]) was “Toxic” and the Activity (Mus musculus [11]) was “Toxic”. The pIC50 [2] was 7.91, the Activity (Mus musculus [12]) was “Toxic” and the pIC50 (NCI-N87 [13]) was 7.53. For the same molecule, the Activity (Mus musculus [14]) was “Toxic”, the Activity (Mus musculus [15]) was “Toxic” and the pIC50 (BT-474) was 7.38.
With `C[S+]([O-])CCNCc1ccc(-c2ccc3ncnc(Nc4ccc(OCc5cccc(F)c5)c(Cl)c4)c3c2)o1.Cc1ccc(S(=O)(=O)O)cc1` (configuration not stated) the AUC(0-inf) [16] was 53200 ng·h/mL, the MRT [17] was 5.38 h and the Tmax (Rattus norvegicus [18]) was 4.5 h. The Tmax [19] was 3.5 h, the AUCt (Rattus norvegicus [20]) was 4295 ng·h/mL and the “beta t1/2” value (Rattus norvegicus [21]) was 2.64 h. It also gave an MRT (Rattus norvegicus [22]) of 5.88 h, a Cmax [23] of 8880 ng/mL and a half-life [24] of 2.32 h. For the same molecule, the AUC(0-t) [25] was 50300 ng·h/mL, the AUC (Rattus norvegicus [26]) was 4309 ng·h/mL and the Cmax (Rattus norvegicus [27]) was 645 ng/mL.
For `CC(=O)N1CCN(Cc2ccc(-c3ccc4ncnc(Nc5ccc(OCc6cccc(F)c6)c(Cl)c5)c4c3)o2)CC1`, the pIC50 [1] was 7.94 and the pIC50 [2] was 8.17.
For `CS(=O)(=O)CCNCc1ccc(-c2ccc3ncnc(Nc4ccc(OCc5cccc(F)c5)c(Cl)c4)c3c2)o1.Cc1ccc(S(=O)(=O)O)cc1.Cc1ccc(S(=O)(=O)O)cc1.O` [LAPATINIB DITOSYLATE], the AUC(0-inf) [16] was 26900 ng·h/mL, the MRT [17] was 5.52 h and the Tmax [19] was 2.5 h. For the same molecule, the inhibition in vivo at 200 mg/kg (NCI-N87 [28]) was 89.7%, the solubility [29] was 7 µg/mL and the Cmax [23] was 3900 ng/mL. It also gave a half-life [24] of 1.91 h, an AUC(0-t) [25] of 26900 ng·h/mL and an inhibition in vivo at 200 mg/kg (SK-OV-3) of 78.8%. For the same molecule, the pIC50 (NCI-N87 [13]) was 7.34 and the pIC50 (BT-474) was 7.43.
With `Cc1ccc(S(=O)(=O)O)cc1.O=S(=O)(CCNCc1ccc(-c2ccc3ncnc(Nc4ccc(OCc5cccc(F)c5)c(Cl)c4)c3c2)o1)CC(F)(F)F` the inhibition in vivo at 200 mg/kg (NCI-N87 [28]) was 46.9%, the Activity (Mus musculus [3]) was “Non-toxic” and the Activity (Mus musculus [4]) was “Non-toxic”. For the same molecule, the Activity (Mus musculus [30]) was “Non-toxic”, the solubility [29] was 16.7 µg/mL and the Activity (Mus musculus [7]) was “Non-toxic”. The Activity (Mus musculus [31]) was “Non-toxic”, the Activity (Mus musculus [10]) was “Non-toxic” and the pIC50 [1] was 7.68. The inhibition in vivo at 200 mg/kg (SK-OV-3) was 45.2%, the pIC50 [2] was 8.07 and the pIC50 (NCI-N87 [13]) was 7.29. The pIC50 (BT-474) was 7.58.
Work on `CN1CCN(C(=O)c2ccc(-c3ccc4ncnc(Nc5ccc(OCc6cccc(F)c6)c(Cl)c5)c4c3)o2)CC1` yielded a pIC50 [1] of 6.63 and a pIC50 [2] of 7.27.
